What was measured:
Type in all cases: functional
[1] = tested on: CCRF-CEM; assay: Growth inhibition of human CCRF-CEM cells assessed as cell growth at 1 nM relative to untreated control; conditions: read-out: Activity
[2] = tested on: SF-539; assay: Growth inhibition of human SF539 cells assessed as cell growth at 100 nM relative to untreated control; conditions: read-out: Activity
[3] = tested on: NCI-H460; assay: Growth inhibition of human NCI-H460 cells assessed as cell growth at 100 nM relative to untreated control; conditions: read-out: Activity
[4] = tested on: HL-60(TB); assay: Growth inhibition of human HL-60(TB) cells assessed as cell growth at 10 nM relative to untreated control; conditions: read-out: Activity
[5] = tested on: ACHN; assay: Growth inhibition of human ACHN cells
[6] = tested on: CAKI-1; assay: Growth inhibition of human Caki1 cells assessed as cell growth at 1 uM relative to untreated control; conditions: read-out: Activity
Procedure, shortened: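 Run externally at the National Cancer Institute as a 59-cell-line panel screen, with concentrations up to 100 μM. Growth was scored relative to control, where negative growth or total cell kill was possible. Data are in the Supporting Information.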

How did the growth at 0.001 µM [1] turn out when COc1ccc2c(c1)[nH]c1c(C)c(OS(=O)(=O)c3cccc4c(N(C)C)cccc34)ccc12 was run?
Its growth at 0.001 µM is 99%.

And the growth at 0.1 µM [2]?
The growth at 0.1 µM was 87%.

And the growth at 0.1 µM [3]?
Its growth at 0.1 µM is 98%.

What about the growth at 0.01 µM [4] of the same molecule?
Its growth at 0.01 µM is 83%.

And the GI50 [5]?
Its GI50 is 7.38 µM.

What about the TGI [5] of the same molecule?
The TGI was > 100 µM.

What about the CC50 ([5]; read-out: LC50 (the source's name)) of the same molecule?
Its CC50 is > 100 µM.

What about the growth at 1 µM [6] of the same molecule?
The growth at 1 µM was 69%.
